pIC50: −log10 of the molar value. Values after ≈ are worked out from the molar mass of the structure shown.
Columns and labels:
[1] = Octanol/water partition coefficient, logD of the compound at pH 7.4 by HPLC analysis
Albumin = Albumin (Homo sapiens, UniProt P02768); assay: Protein binding in immobilized human serum albumin by HPLC analysis; type: ADME; conditions: isolated protein
Summary of the method: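 Binding estimated from gradient HPLC retention on a human albumin column, correlated against standard compounds of known protein binding.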

[2] = Kinetic solubility of the compound in 0.01 M HCl at pH 2 by nephelometry; type: physicochemical; conditions: read-out: Kinetic_solubility
[3] = Kinetic solubility of compound at pH 6.5 phosphate buffer by nephelometry; type: physicochemical; conditions: read-out: Kinetic_solubility
[4] = Intrinsic clearance in human liver microsome in presence of NADPH-regenerating system incubated over 60 mins by LC-MS analysis; conditions: microsomes, 1 h
[5] = Intrinsic clearance in mouse liver microsome in presence of NADPH-regenerating system incubated over 60 mins by LC-MS analysis; conditions: microsomes, 1 h
Schistosoma mansoni = assay: Antischistosomal activity against Schistosoma mansoni infected in NMRI mouse assessed as reduction in total worm burden at 100 mg/kg, po administered as single dose starting on day 49 post-infection and measured at 28 days post treatment relative to control; type: functional; set-up: scale not given: the % may be the effect or the level left; conditions: time 28 day
Summary of the method: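 S. mansoni-infected NMRI mice treated on day 49 post-infection with a single oral dose, dissolved or suspended in 7% v/v Tween 80, 3% v/v ethanol (10 mL/kg), five mice per group. Sacrificed and dissected 28 d post-treatment; worms counted to give total worm burden reduction versus untreated controls. Kruskal–Wallis test on medians, treatment versus control.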

L6 = assay: Cytotoxicity against rat L6 cells assessed as reduction in cell viability at up to 30 uM; type: cell-based
Androgen receptor = molecular target: T1, Androgen receptor (Homo sapiens, UniProt P10275)
T1 sequence (P10275 whole entry): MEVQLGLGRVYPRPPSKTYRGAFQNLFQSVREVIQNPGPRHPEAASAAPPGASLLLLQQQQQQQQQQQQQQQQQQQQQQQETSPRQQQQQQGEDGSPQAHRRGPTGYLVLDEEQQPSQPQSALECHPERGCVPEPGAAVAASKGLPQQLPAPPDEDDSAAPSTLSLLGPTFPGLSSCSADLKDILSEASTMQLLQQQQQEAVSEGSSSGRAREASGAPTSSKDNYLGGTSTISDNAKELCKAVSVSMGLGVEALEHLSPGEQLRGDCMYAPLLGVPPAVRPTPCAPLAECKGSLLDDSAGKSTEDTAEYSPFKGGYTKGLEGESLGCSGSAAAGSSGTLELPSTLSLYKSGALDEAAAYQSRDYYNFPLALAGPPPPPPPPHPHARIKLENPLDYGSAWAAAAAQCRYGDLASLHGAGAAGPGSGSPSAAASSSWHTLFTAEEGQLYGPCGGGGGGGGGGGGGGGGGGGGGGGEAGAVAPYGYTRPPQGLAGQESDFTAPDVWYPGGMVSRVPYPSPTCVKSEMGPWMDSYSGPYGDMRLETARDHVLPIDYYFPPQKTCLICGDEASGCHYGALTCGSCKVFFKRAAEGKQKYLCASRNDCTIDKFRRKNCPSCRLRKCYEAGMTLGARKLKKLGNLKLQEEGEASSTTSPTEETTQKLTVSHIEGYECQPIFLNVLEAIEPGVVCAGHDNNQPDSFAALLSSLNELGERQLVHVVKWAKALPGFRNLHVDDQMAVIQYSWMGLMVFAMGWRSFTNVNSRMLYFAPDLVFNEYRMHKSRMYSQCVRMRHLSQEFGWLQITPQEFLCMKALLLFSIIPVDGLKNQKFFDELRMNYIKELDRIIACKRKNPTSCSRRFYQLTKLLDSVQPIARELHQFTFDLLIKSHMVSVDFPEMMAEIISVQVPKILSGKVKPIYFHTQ

Chain of Albumin (P02768 whole entry): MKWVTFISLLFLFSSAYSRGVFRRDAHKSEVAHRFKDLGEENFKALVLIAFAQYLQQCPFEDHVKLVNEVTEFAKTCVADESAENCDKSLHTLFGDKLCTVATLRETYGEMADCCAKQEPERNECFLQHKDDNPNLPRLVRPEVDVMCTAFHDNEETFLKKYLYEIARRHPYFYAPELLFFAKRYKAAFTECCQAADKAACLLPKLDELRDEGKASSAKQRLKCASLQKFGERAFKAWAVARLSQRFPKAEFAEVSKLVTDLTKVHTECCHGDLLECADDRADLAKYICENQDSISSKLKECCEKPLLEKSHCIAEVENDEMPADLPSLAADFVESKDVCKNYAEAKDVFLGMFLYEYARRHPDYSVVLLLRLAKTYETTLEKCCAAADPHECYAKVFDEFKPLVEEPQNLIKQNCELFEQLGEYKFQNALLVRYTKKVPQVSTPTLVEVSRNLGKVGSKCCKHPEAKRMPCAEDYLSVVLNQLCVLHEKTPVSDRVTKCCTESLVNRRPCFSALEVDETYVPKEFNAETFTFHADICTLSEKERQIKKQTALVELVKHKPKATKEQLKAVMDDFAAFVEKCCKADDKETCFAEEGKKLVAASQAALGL

Row | SMILES | logD [1] | PPB (Albumin) [%] | solubility kinetic [2] [µg/mL] | solubility kinetic [3] [µg/mL] | CLH [4] [µL/min/mg] | CLH [5] [µL/min/mg] | Activity (Schistosoma mansoni) [%] | Activity (L6) | pIC50 (Androgen receptor)
1 | CC1(C)C(=O)N(c2ccc(F)c(C(F)(F)F)c2)C(=O)N1CCc1ccccc1 | 4.6 | 96.2 | 12.5 (≈ 31.7 µM) | 25 (≈ 63.4 µM) | > 870 | 740 | 54 | Non-Toxic | 5.62
2 | CC(C)(NC(=O)Nc1ccc(F)c(C(F)(F)F)c1)C(=O)O | 1.1 | 94.3 | 25 (≈ 81.1 µM) | > 100 | < 7 | < 7 | 67 | Non-Toxic | 5.51
3 | CC1(CO)NC(=O)N(c2ccc(F)c(C(F)(F)F)c2)C1=O (stereo unspecified) | 1.9 | 34.3 | 25 (≈ 81.6 µM) | 25 (≈ 81.6 µM) | < 7 | < 7 | 0 | Non-Toxic | 5.32
4 | CC1(C)NC(=O)N(c2cccc(C(F)(F)F)c2)C1=O | 2.5 | 49.3 | > 100 | > 100 | < 7 | < 7 | 80 | Non-Toxic | 5.22
5 | CC1(C)NC(=O)N(c2cnccn2)C1=O | 0.3 | 5.8 | > 100 | > 100 | < 7 | < 7 | 42 | Non-Toxic | < 5.00
6 | O=C1C2CCCN2C(=O)N1c1ccc(F)c(C(F)(F)F)c1 (stereo unspecified) | 3 | 46 | 25 (≈ 82.7 µM) | 25 (≈ 82.7 µM) | 30 | 144 | 0 | Non-Toxic | 5.46
7 | O=C1NC2(CCCCC2)C(=O)N1c1ccc(F)c(C(F)(F)F)c1 | 3.5 | 74.9 | 3.1 (≈ 9.39 µM) | 3.1 (≈ 9.39 µM) | 25 | 122 | 42 | Non-Toxic | 5.38
8 | CC1(C)NC(=O)N(c2ccc(Cl)c(C(F)(F)F)c2)C1=O | 3 | 79.6 | > 100 | > 100 | < 7 | < 7 | 75 | Non-Toxic | 5.89
9 | CC1(C)CC(=O)N(c2ccc(F)c(C(F)(F)F)c2)C1=O | 3.4 | 42.5 | 12.5 (≈ 43.2 µM) | 12.5 (≈ 43.2 µM) | 11 | 10 | 42 | Non-Toxic | 6.04
10 | CC1(C)NC(=O)N(c2ccnc3ccccc23)C1=O | 1.2 | 16.9 | > 100 | > 100 | < 7 | < 7 | 17 | Non-Toxic | 5.89
11 | CC1(C)NC(=O)N(c2ccncc2)C1=O |  | 6.7 | 50 (≈ 244 µM) | > 100 | < 7 | 11 | 1.8 | Non-Toxic | 5.42
12 | CC1(C)NC(=O)N(c2ccc(F)c(C#N)c2)C1=O | 1.7 | 14.6 | > 100 | > 100 | < 7 | < 7 | 10 | Non-Toxic | 5.43
13 | CC1(C)NC(=O)N(c2ccc([N+](=O)[O-])c(C(F)(F)F)c2)C1=O [NILUTAMIDE] | 3 | 70.3 | 50 (≈ 158 µM) | 50 (≈ 158 µM) | < 7 | < 7 | 31 |  | 
14 | CC1(C)C(=O)NC(=O)N1c1ccc(F)c(C(F)(F)F)c1 | 2.5 | 67.1 | 25 (≈ 86.1 µM) | 25 (≈ 86.1 µM) | < 7 | < 7 | 0 | Non-Toxic | 5.55
15 | CC1(C)CNC(=O)N(c2ccc(F)c(C(F)(F)F)c2)C1=O | 2.5 | 21.5 | 12.5 (≈ 41.1 µM) | 12.5 (≈ 41.1 µM) | 9 | 15 | 19 | Non-Toxic | 5.16
16 | CC1(C)C(=O)N(c2ccc(F)c(C(F)(F)F)c2)C(=O)N1S(C)(=O)=O | 3.8 | 66 | 1.6 (≈ 4.34 µM) | 1.6 (≈ 4.34 µM) | < 7 | < 7 | 19 | Non-Toxic | 5.20
17 | O=C1CNC(=O)N1c1ccc(F)c(C(F)(F)F)c1 | 2 | 43.6 | > 100 | > 100 | < 7 | 13 | 0 | Non-Toxic | 6.59
18 | CC1(C)C(=O)N(c2ccc(F)c(C(F)(F)F)c2)C(=O)N1CC#N | 3.4 | 48.2 | 25 (≈ 75.9 µM) | 25 (≈ 75.9 µM) |  |  | 91 | Non-Toxic | 6.54
19 | CC1(C)NC(=O)C(c2ccc(F)c(C(F)(F)F)c2)C1=O (stereo unspecified) | 0.5 | 93.3 | 25 (≈ 86.4 µM) | > 100 | < 7 | < 7 | 0 | Non-Toxic | < 5.00
20 | CC1(C)CC(=O)N(c2ccc(F)c(C(F)(F)F)c2)C(=O)N1 | 2.4 | 15 | 25 (≈ 82.2 µM) | 25 (≈ 82.2 µM) | < 7 | < 7 | 51 | Non-Toxic | < 5.00
21 | CC1(C)CN(c2ccc(F)c(C(F)(F)F)c2)C(=O)N1 | 3.2 | 78.3 | 12.5 (≈ 45.3 µM) | 12.5 (≈ 45.3 µM) | < 7 | 30 | 59 | Non-Toxic | 5.09
22 | CC1(C)C(=O)N(c2ccc(F)c(C(F)(F)F)c2)C(=O)N1S(=O)(=O)c1ccccc1 | 4.6 | 96.1 | < 1.6 | < 1.6 | 210 | 160 | 44 | Non-Toxic | 5.37
23 | CC1(C)OC(=O)N(c2ccc(F)c(C(F)(F)F)c2)C1=O | 3.7 | 58.1 | 3.1 (≈ 10.6 µM) | 3.1 (≈ 10.6 µM) | 12 | 12 | 11 | Non-Toxic | 5.68
24 | O=C(C1CCCCC1)N1CC(=O)N2CCc3ccccc3C2C1 (stereo unspecified) [PRAZIQUANTEL] | 3 |  | > 100 | > 100 |  |  | 18 |  | 

Source: ChEMBL document CHEMBL4680100, “Revisiting the SAR of the Antischistosomal Aryl Hydantoin (Ro 13-3978)” (J Med Chem, 2016)
